Bioassay records (PubChem)
TbHK1 inh – Trypanosoma brucei hexokinase 1 inhibitors, primary screen, biochemical, G6PDH-coupled NADH absorbance, MLSCN library; recombinant TbHK1, G6PDH-coupled NADH A340; inhibition, % at 10 µM; hit rate 0.11% among 220,000;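 active = inhibition of 50% or more in the single-dose primary screen; inactive = inhibition below 50%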
Runt-CBFb FRET – inhibitors of RUNX1 Runt–CBFb binding, primary screen, biochemical, FRET, Cerulean-Runt, Venus-CBFb, uHTS. hit rate 0.46% among 220,000. inhibition, % at 20 µM. AID 1496, 2009. Cerulean-Runt/Venus-CBFb FRET ratio 530/480, 1 h;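 active = inhibition over about 50% at 20 µM in the single-dose screen, limit read from the data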
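test system = Cerulean-Runt domain fusion protein, energy donor | probe or stimulus = Venus-CBFb binding partner, 100 nM | incubation = two 1 h room-temperature incubations shielded from light | detection = fluorescence energy transfer, 422 nm excitation, 530/480 nm emission | measure = loss of energy transfer signal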
Hck-Nef inh – inhibitors of Nef-activated human Hck kinase, primary screen, biochemical, Z-Lyte FRET, 384-well, Hck-YEEI. Tyrosine-protein kinase HCK (Homo sapiens), P08631. Recombinant Hck-YEEI plus Nef, Z-Lyte FRET kinase assay. inhibition, % at 20 µM. hit rate 0.68% among 220,000. AID 463187, 2010;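 active = Hck-Nef kinase inhibition above about 50%, limit read from the data; inactive = inhibition below that limit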
Target sequence (P08631 whole entry, looked up): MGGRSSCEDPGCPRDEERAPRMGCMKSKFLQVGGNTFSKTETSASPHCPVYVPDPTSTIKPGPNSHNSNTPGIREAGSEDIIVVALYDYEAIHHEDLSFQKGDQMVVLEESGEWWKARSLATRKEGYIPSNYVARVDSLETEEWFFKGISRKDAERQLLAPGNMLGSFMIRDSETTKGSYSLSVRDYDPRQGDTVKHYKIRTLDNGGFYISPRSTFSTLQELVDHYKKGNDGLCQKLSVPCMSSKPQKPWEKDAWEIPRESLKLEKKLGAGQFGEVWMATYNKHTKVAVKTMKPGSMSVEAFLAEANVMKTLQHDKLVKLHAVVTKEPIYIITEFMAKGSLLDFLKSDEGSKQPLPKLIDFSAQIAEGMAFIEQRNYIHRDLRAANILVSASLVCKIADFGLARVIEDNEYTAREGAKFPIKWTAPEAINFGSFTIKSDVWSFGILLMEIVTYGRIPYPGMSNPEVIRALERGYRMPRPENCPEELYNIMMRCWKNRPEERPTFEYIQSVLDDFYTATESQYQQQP
RanGTP-Impb inh – inhibitors of RanGTP-importin-beta interaction, primary screen, biochemical, FRET, CFP-Ran, YFP-importin-beta, homogeneous. Ran GTPase (GTP-bound) - importin-beta complex. cell-free CFP-Ran/YFP-importin-beta FRET ratio. AID 2216, 2009. hit rate 1.1% among 300,000. inhibition, % (test concentration not listed);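 active = more than half of the replicate wells show a fall in the fluorescence ratio signal beyond about 16%, limit read from the data, passing the limit was not always enough; inconclusive = exactly half of the replicate wells pass the set limit; inactive = fewer than half of replicates pass the limit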
Runt-SMMHC FRET – inhibitors of RUNX1 Runt–CBFb-SMMHC binding, primary screen, biochemical, FRET, Cerulean-Runt, Venus-CBFb-SMMHC, uHTS; inhibition, % at 20 µM; AID 1434, 2008; Cerulean-Runt/Venus-CBFb-SMMHC FRET ratio 530/480, 1 h; hit rate 0.74% among 220,000;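 active = mean inhibition across duplicate retests at 20 µM reaching about 50%, limit read from the data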;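 also: inhibitors lower the FRET ratio by blocking Runt binding to CBFb-SMMHC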
14-3-3 Bad PPI – inhibitors of 14-3-3 zeta/Bad binding, primary screen, biochemical, TR-FRET, bovine 14-3-3 zeta; AID 781, 2007; TR-FRET 14-3-3zeta/Dy647-pBad peptide displacement, 1 h; 14-3-3 protein zeta/delta (Bos taurus), P63103; inhibition, % at 21.7 µM; hit rate 0.71% among 220,000;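 active = inhibition above about 70%, limit read from the data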
Numbers stand for hits; 0 = inactive; ? = inconclusive; - = no result given; [ ] = dose if it differs, or a comment. Only some compounds are listed: those with a hit (about 2.2% of all), similar ones and a draw of the others.

SMILES	TbHK1 inh	Runt-CBFb FRET	Hck-Nef inh	RanGTP-Impb inh	Runt-SMMHC FRET	14-3-3 Bad PPI
Cc1ccc(CSc2nc3ccccc3c(=O)[nH]2)cc1	0	0	0	0	0	71
Nc1c(C(=O)NCc2ccco2)c2nc3ccccc3nc2n1CCc1ccccc1	0	0	0	56	76	0
COc1cc(NC(=O)c2cc(-c3ccc(C)cc3)on2)cc(OC)c1OC	-	-	-	0	-	-
CN1CCc2c(sc3c2C(=O)NC(c2ccccn2)N3)C1 (stereo not given)	0	99.0	0	133.3	65.3	0
CN(C)CCCn1c(N)c(C#N)c2nc3ccccc3nc21	0	0	0	61	80	0
O=C(CCS(=O)(=O)c1ccc(Cl)cc1)Nc1nnc(-c2ccco2)o1	-	-	-	0	-	-
N#Cc1c(NC(=O)CSc2ncc(-c3ccccc3)n2CC2CCCO2)sc2c1CCCC2 (stereo not given)	0	0	0	0	73	0
O=C1C=CC(=O)N1c1ccc(Sc2ccc([N+](=O)[O-])cc2)cc1	0	0	50	0	0	0
Cc1csc(NC(=O)CSc2[nH]c(=O)ncc2C)n1	-	-	-	0	-	-
COC(=O)N/N=C/c1ccc(-c2ccc(Cl)cc2Cl)o1	0	0	0	0	0	0
Nc1cccc2c1C(=O)N(C(=O)c1cccc(S(=O)(=O)N3CCCC3)c1)C2=O	0	0	0	0	62	0
CCC12CCCN3CCc4c(n(c5ccccc45)C(O)(C(=O)OC)C1)C32 (stereo not given)	0	0	0	114	0	0
CCN(CC)CCN1C(=O)C(=O)/C(=C(/O)c2cccc(OC)c2)C1c1ccccn1 (stereo not given)	0	0	0	43	0	0
CCCCOc1ccccc1NC(=O)CC1SC(=NCC)N(CC)C1=O (stereo not given)	0	0	0	0	0	76.0
CC(C)C(=O)NCC(c1ccc2c(c1)OCO2)N1CCOCC1 (stereo not given)	-	-	-	0	-	-
N#CC1=C(O)C(c2ccccc2)n2c1nc(=O)c1ccccc12 (stereo not given)	0	0	0	0	0	90.5
COc1cc(C(=S)N2CCCCC2)ccc1O	0	0	0	-	0	0
COc1cc(-c2nnc(SCc3cc(=O)oc4cc(O)c(O)cc34)o2)cc(OC)c1OC	0	67	0	0	59	0
O=C(C1CCCCN1S(=O)(=O)c1ccccc1[N+](=O)[O-])N1CCCCC1 (stereo not given)	0	0	0	0	0	0
Cc1cc(C)n(CCCNCC(O)c2ccccc2)n1 (stereo not given)	0	0	0	0	0	85
Nc1nc2ccc([N+](=O)[O-])cc2[nH]1	0	0	0	0	0	0
Cc1ccc2cc(CCNC(=O)CC(C)C)c(=O)[nH]c2c1	0	-	0	0	0	0
O=C(NC(C(=O)c1ccccc1)N1CCCCC1)c1ccccc1 (stereo not given)	0	0	0	0	0	0
Nc1c(C(=O)NCc2ccc(F)cc2)c2nc3ccccc3nc2n1CCCN1CCOCC1	0	0	0	87	81	0
CCCC(c1nnnn1Cc1ccc(F)cc1)N1CCN(C2CCCCC2)CC1 (stereo not given)	0	0	0	0	0	75
SMILES	TbHK1 inh	Runt-CBFb FRET	Hck-Nef inh	RanGTP-Impb inh	Runt-SMMHC FRET	14-3-3 Bad PPI
CCN(CC(=O)Nc1c(F)cccc1F)C(=O)c1cc(-c2cccs2)nn1-c1ccccc1	-	-	-	0	-	-
Clc1cc(Br)ccc1OCCn1ccnc1	0	0	0	0	0	78.5
COc1cccc(-n2cc(CNCc3cn(C)nc3-c3ccccc3F)cn2)c1	0	0	0	64	0	0
Cc1c(N=Nc2c(-c3ccc([N+](=O)[O-])cc3)[nH]n(C(N)=S)c2=O)cccc1[N+](=O)[O-]	0	0	0	-	0	91.6
COC(=O)CC(=O)CSc1nc2c(cc1C#N)CCC2	0	0	0	0	0	0
CCOCCOC(=O)c1ccc(-n2cncn2)nc1	0	0	0	0	0	0
Cc1ccc(N/C(N)=N/c2nc(C)cc(N3CCCCC3)n2)c(C)c1	0	0	0	0	0	0
O=C(CN1C(=O)C2CC=CCC2C1=O)NCC1COc2ccccc2O1 (stereo not given)	0	0	0	0	0	0
CC(C)(C)CN1CCNC(=O)C1CC(=O)N1CCN(c2ccccc2)CC1 (stereo not given)	0	0	0	0	0	0
Cc1nc([N+](=O)[O-])c(C(=O)OCc2ccccc2C#N)n1C	0	0	0	0	0	0
S=c1nc(NCCc2ccccc2Cl)c2ccccc2[nH]1	-	-	-	0	-	-
COc1ccc(N2C(C)=CS/C2=C(/C#N)c2nnc(N3CCOCC3)n2-c2ccccc2)cc1	0	0	0	0	0	84
Cn1c2ccccc2c(=O)c2ccc(C#Cc3ccc(N)cc3)cc21	-	-	-	86	-	-
Cc1ccc(-c2nc(NC(=O)CSc3cc(C)c4ccccc4n3)ns2)cc1	0	0	0	0	0	75
CCOC(=O)N1CCN(C(=O)CSc2ccc(-c3ccc(OC)cc3)nn2)CC1	0	0	0	0	0	0
Cc1ccc(CNC(=O)c2oc3ccc(S(=O)(=O)N4CCC5(CC4)OCCO5)cc3c2C)cc1	0	0	0	0	0	0
CC(C)C(NS(=O)(=O)c1cccc2nsnc12)C(=O)NC1CCCCC1C (stereo not given)	-	-	-	0	-	-
Cc1c(OCC(=O)OC(C)C)ccc2c3c(c(=O)oc12)CCC3	0	0	0	0	0	0
COC(=O)c1ccc(C2C(C#N)=C(C)NC3=C2C(=O)CC(C)(C)C3)cc1 (stereo not given)	0	0	0	0	81	0
COc1ccc(Cl)cc1NC(=O)C(OC)c1ccccc1 (stereo not given)	0	0	0	?	0	87
CCOC(=O)/C(O)=C(\C#N)c1nc2ccccc2[nH]1	0	0	0	0	73.8	0
Cc1c(Cl)c(=O)oc2cc(OCC(=O)NCc3cccs3)ccc12	0	0	0	0	0	0
CCOC(=O)NN1C(=O)c2ccccc2NC1c1cccs1 (stereo not given)	-	-	-	0	-	-
CCCNc1nc(C)cc(-c2cc(-c3ccc(Cl)cc3)on2)n1	0	0	0	?	0	0
CC(C)COc1ccc(/C=C2/Sc3ccccc3C2=O)cc1	0	0	0	43	0	0
Cc1ccccc1NC(=O)C1c2cccc[n+]2CC(=O)N1Cc1ccc2c(c1)OCO2 (stereo not given)	0	0	0	0	0	0
Cc1ccc(N2C(=O)NC(NS(=O)(=O)c3ccccc3)(C(F)(F)F)C2=O)cc1C (stereo not given)	-	-	-	0	-	-
CSc1ccc(S(=O)(=O)NCC(=O)OCC(=O)NCc2cccs2)cc1[N+](=O)[O-]	-	-	-	0	-	-
O=C(Nc1ccc2[nH]c(=O)[nH]c2c1)c1ccc(Cl)c(Cl)c1	0	0	0	0	0	0
